Measurements: ChEMBL document CHEMBL1124054, “Synthesis and biological activity of ketomethylene-containing nonapeptide analogues of snake venom angiotensin converting enzyme inhibitors” (J Med Chem, 1988)
Each block holds one compound with its values, some of them ahead of it. Starred links: 1 amine or outer side, 2 acyl side, 3 side chain; linkers in the order of their positions; H or OH if unused. Non-standard residues stand in square brackets, D forms with d. Residues, ends and D or L forms follow the SMILES beside them. *: point of attachment. X2 = O=C(CCC(=O)[*:2])[C@H](Cc1ccccc1)N[*:1]; X1 = O=C(CCC(=O)[*:2])[C@@H]1CCCN1[*:1]; Cyclobutanecarbonyl = O=C(C1CCC1)*; pGlu = O=C1CC[C@@H](C(=O)O)N1; Nle = CCCC[C@H](N)C(=O)O

Assays:
[1] = target: T1, Angiotensin-converting enzyme (Rattus norvegicus, UniProt P47820); test: Inhibition of Angiotensin I converting enzyme in normotensive rat; type: functional; settings: read-out: I50 (converted)
T1 sequence (P47820 whole entry): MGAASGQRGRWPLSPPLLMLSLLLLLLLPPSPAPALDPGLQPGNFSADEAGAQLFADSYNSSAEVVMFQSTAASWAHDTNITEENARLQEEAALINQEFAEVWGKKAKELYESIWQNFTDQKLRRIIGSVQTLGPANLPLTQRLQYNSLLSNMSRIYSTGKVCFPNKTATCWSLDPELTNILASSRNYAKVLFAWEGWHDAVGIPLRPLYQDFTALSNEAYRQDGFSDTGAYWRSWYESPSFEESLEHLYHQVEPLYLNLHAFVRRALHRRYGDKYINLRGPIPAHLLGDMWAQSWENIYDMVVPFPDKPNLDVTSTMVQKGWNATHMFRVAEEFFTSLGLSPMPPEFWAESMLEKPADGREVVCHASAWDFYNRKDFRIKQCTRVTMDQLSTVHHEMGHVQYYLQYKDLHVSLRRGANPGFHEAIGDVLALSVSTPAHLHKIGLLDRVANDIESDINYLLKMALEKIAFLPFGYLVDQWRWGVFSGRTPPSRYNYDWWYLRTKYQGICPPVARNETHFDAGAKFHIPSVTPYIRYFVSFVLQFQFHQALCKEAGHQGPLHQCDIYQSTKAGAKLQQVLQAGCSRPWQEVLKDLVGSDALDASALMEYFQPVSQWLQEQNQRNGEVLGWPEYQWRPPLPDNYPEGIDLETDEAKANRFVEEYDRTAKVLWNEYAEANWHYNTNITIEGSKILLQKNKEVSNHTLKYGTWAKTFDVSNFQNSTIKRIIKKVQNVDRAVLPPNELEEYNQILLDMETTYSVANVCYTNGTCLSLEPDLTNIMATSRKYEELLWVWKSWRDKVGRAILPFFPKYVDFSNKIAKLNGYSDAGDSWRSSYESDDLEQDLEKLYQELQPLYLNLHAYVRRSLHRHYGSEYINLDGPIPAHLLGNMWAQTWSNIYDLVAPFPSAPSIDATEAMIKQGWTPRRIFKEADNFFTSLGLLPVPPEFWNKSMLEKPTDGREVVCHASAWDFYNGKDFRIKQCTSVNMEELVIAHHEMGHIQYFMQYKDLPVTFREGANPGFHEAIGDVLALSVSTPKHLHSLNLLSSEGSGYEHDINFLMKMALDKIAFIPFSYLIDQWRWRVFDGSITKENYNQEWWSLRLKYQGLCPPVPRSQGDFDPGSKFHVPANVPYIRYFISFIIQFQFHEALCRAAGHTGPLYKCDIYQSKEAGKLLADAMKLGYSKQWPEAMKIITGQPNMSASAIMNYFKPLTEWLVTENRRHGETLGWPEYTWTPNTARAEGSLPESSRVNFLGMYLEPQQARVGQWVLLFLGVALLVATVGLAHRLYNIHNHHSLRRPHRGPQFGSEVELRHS

[2] = target: Angiotensin-converting enzyme (Oryctolagus cuniculus) (UniProt P12822); test: Inhibition of Angiotensin I converting enzyme from rabbit lung; settings: read-out: I50
Rattus norvegicus [3] = species on record: Rattus norvegicus; test: Time required for 100% degradation in rat intestinal homogenate; type: ADME
In short: (§1)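 Rat small intestine was taken immediately after sacrifice and minced in Krebs Ringer (10 mL/g). Peptide (0.2–0.5 μmol) mixed with homogenate (1.0 mL per μmol), shaken at 37 °C. Degradation followed by TLC.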

Rattus norvegicus [4] = test: Inhibition of angiotensin I induced blood pressure in normotensive anesthetized rats at 10 ug/kg (i.v.) for 30 min; type: functional
In short: (§2)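 Male Sprague-Dawley normotensive rats (290-540 g), pentobarbital-anesthetized (50 mg/kg ip), intubated. Jugular vein cannulated for iv dosing and carotid artery for blood pressure. Control pressor response to angiotensin I (175 ng/kg iv) taken after vehicle (1 mL/kg). Compound given iv in distilled water or 5% sodium bicarbonate. Angiotensin I challenge repeated at 1.5 to 75 min, rise in pressure compared with control.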

Rattus norvegicus [5] = test: Inhibition of angiotensin I induced blood pressure in normotensive anesthetized rats at 30 ug/kg (i.v.) for 1.5 min; type: functional; in short: as §2
Rattus norvegicus [6] = test: Inhibition of angiotensin I induced blood pressure in normotensive anesthetized rats at 1 ug/kg (i.v.) for 5 min; type: functional; in short: as §2
Rattus norvegicus [7] = test: Inhibition of angiotensin I induced blood pressure in normotensive anesthetized rats at 10 ug/kg (i.v.) for 1.5 min; type: functional; in short: as §2
Rattus norvegicus [8] = test: Inhibition of angiotensin I induced blood pressure in normotensive anesthetized rats at 30 ug/kg (i.v.) for 30 min; type: functional; in short: as §2
Rattus norvegicus [9] = test: Inhibition of angiotensin I induced blood pressure in normotensive anesthetized rats at 1 ug/kg (i.v.) for 30 min; type: functional; in short: as §2
pepsin = test: Time required for 50% degradation by pepsin; type: ADME; settings: read-out: Time (converted)
[10] = Time required for 50% degradation in rat stomach homogenate; type: ADME; settings: read-out: Time (converted)
In short: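 Peptide, partially neutralized with 0.1 N HCl, incubated at 37 °C with 150 mg rat stomach homogenate. Breakdown monitored by TLC.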

[11] = Time required for 50% degradation in rat intestinal homogenate; type: ADME; settings: read-out: Time (converted); in short: as §1
Rattus norvegicus [12] = test: Inhibition of angiotensin I induced blood pressure in normotensive anesthetized rats at 1 ug/kg (i.v.) for 1.5 min; type: functional; in short: as §2
Rattus norvegicus [13] = test: Inhibition of angiotensin I induced blood pressure in normotensive anesthetized rats at 10 ug/kg (i.v.) for 75 min; type: functional; settings: in the assay text read “30 ug/kg” for “10 ug/kg”; in short: as §2
Rattus norvegicus [14] = test: Inhibition of angiotensin I induced blood pressure in normotensive anesthetized rats at 30 ug/kg (i.v.) for 10 min; type: functional; in short: as §2
Rattus norvegicus [15] = test: Inhibition of angiotensin I induced blood pressure in normotensive anesthetized rats at 10 ug/kg (i.v.) for 10 min; type: functional; in short: as §2
Rattus norvegicus [16] = test: Inhibition of angiotensin I induced blood pressure in normotensive anesthetized rats at 30 ug/kg (i.v.) for 5 min; type: functional; in short: as §2
[17] = Time required for degradation by trypsin (none); type: ADME
Rattus norvegicus [18] = test: Inhibition of angiotensin I induced blood pressure in normotensive anesthetized rats at 10 ug/kg (i.v.) for 5 min; type: functional; in short: as §2
[19] = Time required for degradation by chymotrypsin (none); type: ADME
In short: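 Peptide (0.5–1.0 μmol) in 0.1 M Tris, pH 7.8, stirred at room temperature with chymotrypsin (37 units dissolved in 50 mL cold 0.001 N HCl; 0.050 mL per μmol peptide). Degradation followed over time by TLC.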

Rattus norvegicus [20] = test: Inhibition of angiotensin I induced blood pressure in normotensive anesthetized rats at 1 ug/kg (i.v.) for 10 min; type: functional; in short: as §2

SMILES: CCCC[C@H](NC(=O)[C@@H]1CCC(=O)N1)C(=O)N[C@@H](Cc1ccccc1)C(=O)N[C@@H](C)C(=O)N1CCC[C@H]1C(=O)O ([pGlu][Nle]FAP-OH)
IC50 [1]: 0.359 µM

SMILES: NCCCC[C@H](NC(=O)[C@@H]1CCC(=O)N1)C(=O)N[C@@H](Cc1ccccc1)C(=O)NCC(=O)N1CCC[C@H]1C(=O)O ([pGlu]KFGP-OH)
IC50 [1]: 0.179 µM

IC50 [2]: 1.1 µM
SMILES: CC[C@H](C)[C@H](NC(=O)[C@H](CCC(N)=O)NC(=O)[C@@H]1CCCN1C(=O)[C@H](CCCNC(=N)N)NC(=O)[C@@H]1CCCN1C(=O)[C@H](Cc1c[nH]c2ccccc12)NC(=O)[C@@H]1CCC(=O)N1)C(=O)N1CCC[C@H]1C(=O)N1CCC[C@H]1C(=O)O [TEPROTIDE]

SMILES: CC[C@H](C)[C@H](NC(=O)[C@H](CCC(N)=O)NC(=O)[C@@H]1CCCN1C(=O)[C@H](CCCN=C(N)N)NC(=O)[C@@H]1CCCN1C(=O)[C@H](Cc1ccc(O)cc1)NC(=O)[C@@H]1CCC(=O)N1)C(=O)N1CCC[C@H]1C(=O)N1CCC[C@H]1C(=O)O ([pGlu]YPRPQIPP-OH)
IC50 [2]: 2.6 µM

SMILES: C[C@H](NC(=O)[C@H](Cc1ccccc1)NC(=O)[C@H](CCCCN)NC(=O)[C@@H]1CCCN1C(=O)[C@H](CCCN=C(N)N)NC(=O)[C@@H]1CCCN1C(=O)[C@H](Cc1c[nH]c2ccccc12)NC(=O)[C@@H]1CCC(=O)N1)C(=O)N1CCC[C@H]1C(=O)O ([pGlu]WPRPKFAP-OH)
IC50 [2]: 0.05 µM

Time (Rattus norvegicus [3]): 23 h
IC50 [2]: 0.008 µM
half-life (pepsin): 3 h
half-life [10]: 5 h
half-life [11]: 7 h
Time [17]: 24 h
Time [19]: 24 h
SMILES: CCCC[C@H](NC(=O)[C@@H]1CCCN1C(=O)CCC(=O)[C@@H]1CCCN1C(=O)[C@H](Cc1ccc(O)cc1)NC(=O)C1CCC1)C(=O)N[C@@H](Cc1ccccc1)C(=O)CCC(=O)N1CCC[C@H]1C(=O)O (Cyclobutanecarbonyl-Y[X1]P[Nle][X2]P-OH)
Inhibition over time (Rattus norvegicus [4]): 0%
Inhibition over time (Rattus norvegicus [5]): 88.5%
Inhibition over time (Rattus norvegicus [6]): 25.6%
Inhibition over time (Rattus norvegicus [7]): 64.3%
Inhibition over time (Rattus norvegicus [8]): 30.8%
Inhibition over time (Rattus norvegicus [9]): 22.4%
Inhibition over time (Rattus norvegicus [12]): 26.3%
Inhibition over time (Rattus norvegicus [13]): 0%
Inhibition over time (Rattus norvegicus [14]): 37%
Inhibition over time (Rattus norvegicus [15]): 14.5%
Inhibition over time (Rattus norvegicus [16]): 59.8%
Inhibition over time (Rattus norvegicus [18]): 27.5%
Inhibition over time (Rattus norvegicus [20]): 24.3%
